In paper PMC7221417 (European journal of medicinal chemistry, 2020):
pIC50: −log10 of the molar value. Each block holds one molecule with its values, some of them ahead of it.

Tests used:
[1] = Stability in DMSO; assay type: physicochemical; conditions: for free anastrozole observed in DMSO (1H NMR): 2 mM, 15 min
[2] = Qualitative solubility in water and organic solvents; assay type: physicochemical
[3] = system: H295R cells (adrenocortical carcinoma); assay: Sulforhodamine B; assay type: cell-based, human
[4] = system: MDA-MB-231 cells (ER- / triple negative breast cancer); assay: Sulforhodamine B; assay type: cell-based, human; conditions: for Selectivity index (SI): IC50 (MCF12A) / IC50 (MDA-MB-231)
[5] = system: T47D cells (ER+ breast cancer); assay: Sulforhodamine B; assay type: cell-based, human; conditions: for pIC50: T47D
[6] = biological target: T1, aromatase (CYP19) in H295R cells (Homo sapiens, UniProt P11511); assay: Tritiated water-release assay of aromatase activity in H295R cells; assay type: cell-based
T1 sequence (P11511 1-503): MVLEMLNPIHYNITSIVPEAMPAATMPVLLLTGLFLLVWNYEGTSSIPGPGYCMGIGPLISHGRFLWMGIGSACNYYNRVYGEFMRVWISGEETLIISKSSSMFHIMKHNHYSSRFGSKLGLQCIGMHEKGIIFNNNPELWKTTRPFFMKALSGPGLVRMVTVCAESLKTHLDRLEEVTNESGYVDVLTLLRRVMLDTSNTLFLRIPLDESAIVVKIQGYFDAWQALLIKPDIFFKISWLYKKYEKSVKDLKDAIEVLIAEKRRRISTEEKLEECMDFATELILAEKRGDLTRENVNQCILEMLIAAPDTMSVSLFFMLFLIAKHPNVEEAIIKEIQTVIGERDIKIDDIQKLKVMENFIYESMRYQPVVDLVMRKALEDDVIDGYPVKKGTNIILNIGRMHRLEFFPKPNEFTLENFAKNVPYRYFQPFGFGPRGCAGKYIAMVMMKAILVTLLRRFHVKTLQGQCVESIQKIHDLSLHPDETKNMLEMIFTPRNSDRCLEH
How it was run: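 H295R cells were seeded at 100,000/well in DMEM/F-12 with Nu Serum and ITS for 24 h, then washed with PBS. They were incubated 1.5 h at 37 °C, 5% CO2, in phenol red-free DMEM/F-12 with 54nM 1β-3H-androstenedione plus test compound at 0.1, 1, 10, 100 nM. Released tritiated water was counted by liquid scintillation. Controls were cell-free blanks and 0.1% DMSO. Data are mean ± SD.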

[7] = system: MCF7 cells (ER+ breast cancer); assay: Sulforhodamine B; assay type: cell-based, human; conditions: for Selectivity index (SI): IC50 (MCF12A) / IC50 (MCF7)
[8] = system: MCF12A cells (non-cancerous breast); assay: Sulforhodamine B; assay type: cell-based, human
[9] = system: zebrafish (Danio rerio) embryos; conditions: concentrations far less than its IC50 value in human cancer cells; cited from earlier work
[10] = system: zebrafish (Danio rerio) embryos; assay: Zebrafish embryo toxicity assay; assay type: in vivo; conditions: 0.1, 0.5, 1 μM; 24-96 hpf; vs untreated control
How it was run: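 Wild-type Danio rerio embryos were raised at 28.5 °C. From the 2- or 4-cell stage they were exposed in 5 mL fish medium to test compound at 0.1, 0.5, 1 μM (0.5% DMSO final). Medium was refreshed at 48 h. Mortality, gross morphology and hatching were scored by stereomicroscope every 24 h to 96 hpf, against an untreated control. Triplicates, 60 embryos per treatment from three crosses; mean ± SD.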

[11] = Stability in cell culture medium/DMSO; assay type: physicochemical; conditions: 10 μM, full DMEM/F12 medium (max 0.1% DMSO), 37 °C, 1.5 h, HPLC
How it was run: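 Test compound at 10 μM in DMEM/F12 (0.1% DMSO, from DMSO stock) was held 1.5 h at 37 °C. Released ligand was extracted into diethyl ether, then cleaned on silica with acetone. The residue was redissolved in acetone with 100 μM hydrocortisone as external standard. It was run on C18 UHPLC with a 13 min water/acetonitrile gradient at 2 mL/min, with UV detection, and quantified against standard curves. Three replicates.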

[12] = Solubility in culture medium/DMSO and water/DMSO by UV-Vis; assay type: physicochemical
How it was run: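 Test compound in phenol red-free DMEM-F12 (0.1% DMSO) at 0.01, 0.1, 1, 5, 10, 20 μM, and in water (max 0.5% DMSO) at 1, 5, 10, 15 μM. Each solution was passed through a 0.2 μm syringe filter, then absorbance at 350–370 nm was read on a plate reader. A linear concentration–absorbance relationship was taken to indicate solubility.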

[13] = H295R, 48 h exposure, SRB assay
[14] = MDA-MB-231, 48 h exposure, SRB assay
[15] = MCF12A (non-cancerous), 48 h exposure, SRB assay

free anastrozole observed in DMSO (1H NMR) [1]: 25%
Molecule: C1=CCCC=CCC1.CC(C)(C#N)c1cc(Cn2cncn2)cc(C(C)(C)C#N)c1.CC(C)(C#N)c1cc(Cn2cncn2)cc(C(C)(C)C#N)c1.[Cl-].[Cl-].[Ru+2] [Complex 1, RuCOD(ATZ)2Cl2]

solubility in water (qualitative) [2]: soluble in water
Molecule: CC(C)(C#N)c1cc(Cn2cncn2)cc(C(C)(C)C#N)c1.CS(C)=O.[Cl-].[Cl-].[Cl-].[Cl-].[Na+].[Ru+3] [Complex 3, Na[trans-RuCl4ATZ(DMSO)]]

pIC50 ([3]; Homo sapiens, NCI-H295R, 48 h): < 4.00
pIC50 ([4]; Homo sapiens, MDA-MB-231, 48 h): < 4.00
pIC50 ([5]; Homo sapiens, 48 h): < 4.00
inhibition at 0.01 µM ([6]; NCI-H295R, read-out: inhibition of aromatase activity): ~50%
pIC50 ([7]; Homo sapiens, MCF7, 48 h): < 4.00
Molecule: CC(C)(C#N)c1cc(Cn2cncn2)cc(C(C)(C)C#N)c1 [anastrozole, reference compound]
pIC50 ([8]; Homo sapiens, MCF-12A, 48 h): < 4.00

The remaining lines, values behind:

Molecule: N.N.[Cl][Pt][Cl] [cisplatin]
pIC50 [3, 13]: 4.06
Selectivity index (SI) [4]: 1.32
pIC50 [4, 14]: 4.49
pIC50 ([5]; 48 h exposure, SRB assay): < 3.82
hatching rate of zebrafish embryos [9]: significant inhibition of hatching rate
Selectivity index (SI) [7]: 2.12
pIC50 ([7]; MCF7, 48 h exposure, SRB assay): 4.70
pIC50 [8, 15]: 4.37

Molecule: RuCp(PPh3)2(ATZ)BF4 [Complex 2]
pIC50 [3, 13]: 6.20
Selectivity index (SI) ([3]; IC50 (MCF12A) / IC50 (H295R)): 0.92
Selectivity index (SI) [4]: 1.49
pIC50 [4, 14]: 6.41
Selectivity index (SI) ([5]; IC50 (MCF12A) / IC50 (T47D)): 1.81
pIC50 ([5]; 48 h exposure, SRB assay): 6.49
aromatase inhibitory activity at higher concentrations ([6]; above 10 nM (tested up to 100 nM), 1.5 h, H295R cells): slight aromatase inhibitory activity
inhibition of aromatase activity ([6]; up to 10 nM, 1.5 h, H295R cells): No significant inhibition
hatching delay of zebrafish embryos [10]: no apparent
mortality of zebrafish embryos [10]: no apparent
phenotype changes of zebrafish embryos [10]: no apparent
released anastrozole in culture medium [11]: 4%
solubility in culture medium ([12]; full DMEM/F12 medium (0.1% DMSO)): ≥ 20 µM
solubility in water ([12]; water (max 0.5% DMSO)): ≥ 15 µM
Selectivity index (SI) [7]: 1.16
pIC50 ([7]; MCF7, 48 h exposure, SRB assay): 6.30
pIC50 [8, 15]: 6.24
free anastrozole observed in DMSO (1H NMR) [1]: 2%
change of UV-Vis absorption spectrum in DMSO ([1]; over 1 h): No apparent change
solubility in organic solvents (qualitative) [2]: soluble in acetone, alcohols and dimethyl sulfoxide (DMSO)
solubility in water (qualitative) [2]: poorly soluble in water
